# Publication PMC6503841 (Nature chemical biology, 2018)
# Where a SMILES comes first, the peptide text is derived from it. Where no end group is shown, it is not given here. The star is where a group is joined. Oxazole(5-CO) = O=C(c1cnco1)*; Crotonyl(E) = C/C=C/C(=O)*; 2Furoyl = O=C(c1ccco1)*; Cbz = O=C(OCc1ccccc1)*
# T1: AF9 YEATS (Homo sapiens, UniProt P42568)
# T1 sequence (P42568 1-138): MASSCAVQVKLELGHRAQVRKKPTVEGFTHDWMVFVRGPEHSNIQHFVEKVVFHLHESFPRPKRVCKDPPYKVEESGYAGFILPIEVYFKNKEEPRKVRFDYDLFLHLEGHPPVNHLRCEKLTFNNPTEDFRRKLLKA
# T2: ENL YEATS (Homo sapiens, UniProt Q03111)
# T2 sequence (Q03111 1-138): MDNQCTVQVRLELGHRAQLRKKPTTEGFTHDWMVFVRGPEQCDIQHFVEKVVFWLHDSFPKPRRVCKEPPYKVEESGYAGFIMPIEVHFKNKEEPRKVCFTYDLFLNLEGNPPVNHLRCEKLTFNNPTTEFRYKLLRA
# T3: endogenous ENL (Homo sapiens, UniProt Q03111)
# T3 sequence (Q03111 1-559): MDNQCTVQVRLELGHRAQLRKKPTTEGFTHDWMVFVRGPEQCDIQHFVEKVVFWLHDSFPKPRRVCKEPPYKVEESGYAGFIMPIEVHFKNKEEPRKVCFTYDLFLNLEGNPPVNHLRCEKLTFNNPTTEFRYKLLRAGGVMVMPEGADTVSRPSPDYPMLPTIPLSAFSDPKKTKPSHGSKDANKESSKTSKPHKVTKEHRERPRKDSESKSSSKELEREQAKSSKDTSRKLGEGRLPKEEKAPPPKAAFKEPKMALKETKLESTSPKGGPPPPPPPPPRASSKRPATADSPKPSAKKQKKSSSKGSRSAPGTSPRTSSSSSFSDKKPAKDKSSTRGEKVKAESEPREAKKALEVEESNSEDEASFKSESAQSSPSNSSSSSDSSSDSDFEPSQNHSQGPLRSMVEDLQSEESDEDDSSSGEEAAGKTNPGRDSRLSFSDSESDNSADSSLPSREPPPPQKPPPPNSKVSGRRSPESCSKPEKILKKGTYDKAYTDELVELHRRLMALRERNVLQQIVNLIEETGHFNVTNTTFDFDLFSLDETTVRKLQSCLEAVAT
# T4: endogenous AF9 (Homo sapiens, UniProt P42568)
# T4 sequence (P42568 1-568): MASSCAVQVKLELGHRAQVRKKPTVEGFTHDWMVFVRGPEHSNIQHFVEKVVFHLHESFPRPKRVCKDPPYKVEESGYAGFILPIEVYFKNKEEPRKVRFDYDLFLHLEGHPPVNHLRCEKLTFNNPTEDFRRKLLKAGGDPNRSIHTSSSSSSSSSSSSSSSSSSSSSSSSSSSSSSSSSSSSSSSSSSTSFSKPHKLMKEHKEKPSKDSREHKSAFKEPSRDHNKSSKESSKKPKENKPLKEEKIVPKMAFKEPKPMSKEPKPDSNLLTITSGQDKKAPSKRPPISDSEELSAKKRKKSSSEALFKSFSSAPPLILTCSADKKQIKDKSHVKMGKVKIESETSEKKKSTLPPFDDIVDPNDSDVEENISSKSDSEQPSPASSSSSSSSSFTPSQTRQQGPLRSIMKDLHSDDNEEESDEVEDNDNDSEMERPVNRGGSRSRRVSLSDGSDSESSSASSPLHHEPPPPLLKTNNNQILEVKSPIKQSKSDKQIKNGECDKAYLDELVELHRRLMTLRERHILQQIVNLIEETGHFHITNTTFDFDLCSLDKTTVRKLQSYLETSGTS
# T5: ENL (Homo sapiens, UniProt Q03111)
# T5 sequence (Q03111 1-559): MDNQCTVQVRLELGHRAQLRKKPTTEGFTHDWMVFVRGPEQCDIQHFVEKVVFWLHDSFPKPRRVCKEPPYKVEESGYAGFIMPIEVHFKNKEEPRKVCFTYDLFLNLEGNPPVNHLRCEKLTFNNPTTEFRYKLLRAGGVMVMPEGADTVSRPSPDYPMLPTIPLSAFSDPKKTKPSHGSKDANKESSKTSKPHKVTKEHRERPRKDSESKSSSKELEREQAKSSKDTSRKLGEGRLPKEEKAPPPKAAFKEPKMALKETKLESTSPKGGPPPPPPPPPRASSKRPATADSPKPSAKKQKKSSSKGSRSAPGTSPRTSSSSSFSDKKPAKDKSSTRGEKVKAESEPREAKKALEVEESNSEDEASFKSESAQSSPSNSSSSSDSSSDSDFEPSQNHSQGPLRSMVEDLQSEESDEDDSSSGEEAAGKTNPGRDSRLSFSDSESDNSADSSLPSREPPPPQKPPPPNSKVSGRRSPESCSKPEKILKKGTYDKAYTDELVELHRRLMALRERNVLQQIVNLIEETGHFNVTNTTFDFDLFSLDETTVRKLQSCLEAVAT
# T6: AF9 YEATS domain, AF9 (1–138) (human, UniProt P42568 1-138)
# T6 sequence (looked up): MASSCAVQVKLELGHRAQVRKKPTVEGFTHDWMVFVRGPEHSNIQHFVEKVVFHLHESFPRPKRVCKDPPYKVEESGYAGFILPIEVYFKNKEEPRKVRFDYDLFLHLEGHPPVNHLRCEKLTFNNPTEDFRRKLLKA
# T7: ENL YEATS domain, ENL (1–138) (human, UniProt Q03111 1-138)
# T7 sequence (looked up): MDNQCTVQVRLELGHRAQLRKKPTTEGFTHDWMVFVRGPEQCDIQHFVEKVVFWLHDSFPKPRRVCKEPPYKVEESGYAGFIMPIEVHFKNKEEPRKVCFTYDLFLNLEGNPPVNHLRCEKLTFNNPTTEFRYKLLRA
# How the values were obtained:
# AF9 YEATS [1] = target: T1, AF9 YEATS; assay: isothermal titration calorimetry; format: binding; details: ITC Kd versus the crotonyl group (H3K9cr)
# ENL YEATS = target: T2, ENL YEATS; assay: competitive photo-cross-linking assay, ENL YEATS; format: binding; details: comparing with AF9 YEATS
# [2] = system: YEATS domains of YEATS2 and GAS41; assay: competitive photo-cross-linking assay, YEATS2 and GAS41 YEATS domains; format: binding, human; details: AF9 and ENL versus YEATS2 and GAS41; result in words
# AF9 YEATS [3] = target: T1, AF9 YEATS; assay: competitive photo-cross-linking assay; format: binding; details: compared with ENL YEATS
# endogenous ENL = target: T3, endogenous ENL; assay: competitive photo-cross-linking pull-down in nuclear extracts, ENL; format: binding
# endogenous AF9 [4] = target: T4, endogenous AF9; assay: competitive photo-cross-linking pull-down in nuclear extracts, AF9; format: binding
# ENL = target: T5, ENL; assay: cellular thermal shift assay; format: cell-based; details: MOLM-13, MV4;11, HEL cells, 50 μM, 12 h; 55 °C, 57 °C, and 59 °C
# In short: (§1)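 CETSA: MOLM-13 (Flag-ENL), MV4;11 or HEL cells were incubated with 50 μM test compound for 12 h, washed with PBS and resuspended in PBS with protease inhibitors (~3 million cells/100 μl). Aliquots were heated at indicated temperatures for 3 min, then held at room temperature for 3 min. Cells were lysed by two liquid-nitrogen freeze-thaw cycles and spun at 20,000×g for 20 min at 4 °C. Soluble supernatant was immunoblotted.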
# endogenous AF9 [5] = target: T4, endogenous AF9; assay: cellular thermal shift assay; format: cell-based; details: MOLM-13, MV4;11, HEL cells, 50 μM, 12 h
# In short: as §1
# [6] = system: ENL at HOXA10, MYB, MYC and MEIS1 in MOLM-13 cells; assay: ChIP-qPCR of ENL at target genes; format: cell-based, human; details: MOLM-13 (Flag-ENL) cells, 50 μM, 24 hours
# In short: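 MOLM-13 (Flag-ENL) cells (about 20 million) were treated with or without 50 μM test compound for 24 h, cross-linked with formaldehyde for 10 min at room temperature and quenched with glycine. Chromatin was sonicated to 600–800 bp. 50 μg chromatin (5 μg input) was immunoprecipitated overnight at 4 °C with anti-FLAG M2 magnetic beads, washed, eluted and reverse cross-linked. DNA was measured by qPCR as percentage of input, n = 4 (HOXA10) or 3 (others).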
# MOLM-13 cells = assay: RT-qPCR of mRNA levels in MOLM-13 cells; format: cell-based, human
# [7] = target: ENL YEATS domain, ENL (1–138) (human) (UniProt Q03111); assay: cross-linking
# [8] = target: T6, AF9 YEATS domain, AF9 (1–138); assay: ITC
# [9] = target: T7, ENL YEATS domain, ENL (1–138); assay: cross-linking
# [10] = target: T6, AF9 YEATS domain, AF9 (1–138); assay: cross-linking
# [11] = nuclear extracts of HeLa S3 and MOLM-13 (Flag-ENL), result in words
molecule,measurement,setting,value
C[C@H](NC(=O)[C@@H](NC(=O)[C@H](CCC(N)=O)NC(=O)[C@@H](N)CCCCN)[C@@H](C)O)C(=O)N[C@@H](CCCNC(=N)N)C(=O)N[C@@H](CCCCNC(=O)c1ccco1)C(=O)N[C@@H](CO)C(=O)N[C@H](C(=O)NCC(=O)NCC(N)=O)[C@@H](C)O [XL-07] (H-KQTARK(2Furoyl)STGG-NH2; N-terminus and C-terminus assumed),binding enhancement,AF9 YEATS [1],4.5 fold
C[C@H](NC(=O)[C@@H](NC(=O)[C@H](CCC(N)=O)NC(=O)OCc1ccccc1)[C@@H](C)O)C(=O)N[C@@H](CCCNC(=N)N)C(=O)N[C@@H](CCCCNC(=O)c1ccco1)C(N)=O [XL-07i],lower potency against ENL YEATS,ENL YEATS,5 fold
same,selectivity among YEATS domains,[2],more selective toward the YEATS domains of AF9 and ENL over YEATS2 and GAS41
C[C@H](NC(=O)[C@@H](NC(=O)[C@H](CCC(N)=O)NC(=O)[C@@H](N)CCCCN)[C@@H](C)O)C(=O)N[C@@H](CCCNC(=N)N)C(=O)N[C@@H](CCCCNC(=O)c1cnco1)C(=O)N[C@@H](CO)C(=O)N[C@H](C(=O)NCC(=O)NCC(N)=O)[C@@H](C)O [XL-13] (H-KQTARK(Oxazole(5-CO))STGG-NH2; N-terminus and C-terminus assumed),binding enhancement,AF9 YEATS [1],14.7 fold
C[C@H](NC(=O)OCc1ccccc1)C(=O)N[C@@H](CCCNC(=N)N)C(=O)N[C@@H](CCCCNC(=O)c1cnco1)C(N)=O [XL-13m],weaker inhibition against AF9 YEATS,AF9 YEATS [3],4.5 fold
same,photo-H3K9cr-induced enrichment of ENL,endogenous ENL; [11],significantly inhibited
same,inhibition at 2 µM,endogenous ENL; read-out: inhibition of photo-H3K9cr-induced enrichment of endogenous ENL,~50%
same,enrichment of AF9,endogenous AF9 [4]; [11],little effects
same,inhibition at 2 µM,endogenous AF9 [4]; read-out: inhibition of enrichment of AF9,~3%
same,thermal stability of ENL (soluble protein),ENL,higher abundance of soluble ENL proteins
same,thermal stability of endogenous AF9,endogenous AF9 [5],almost no differences
same,"abundance of ENL at HOXA10, MYB, MYC and MEIS1",[6],decreases in the abundance of ENL
same,"transcription levels of HOXA10, MYB, MYC and MEIS1","MOLM-13 cells; MOLM-13 (Flag-ENL) cells, 50 μM, 24 hours",significant loss in the transcription levels
same,transcription suppression of MYC and HOXA9,"MOLM-13 cells; co-treatment of XL-13m (50 μM) and EPZ-5676 (500 nM), 72 hours",enhanced effect on the transcription suppression
C[C@H](NC(=O)OCc1ccccc1)C(=O)N[C@@H](C)C(=O)N[C@@H](CCCNC(=N)N)C(=O)N[C@@H](CCCCNC(=O)c1cnco1)C(N)=O [XL-13n] (Cbz-AARK(Oxazole(5-CO))-NH2),weaker inhibition against AF9 YEATS,AF9 YEATS [3],6.1 fold
"XL-13l (dipeptide with only the RK signature motif, 5-oxazolecarbonyl at K27)",IC50,[7],3300 nM
Cbz-QTARK(Oxazole(5-CO)) [XL-13a (XL-07i with the 2-furancarbonyl group replaced by a 5-oxazolecarbonyl group)],Kd,[8],130 nM
same,fold lower potency than against AF9 YEATS,[9],2.9 fold
same,IC50,[10],240 nM
"KQTARK(Crotonyl(E))STGG (peptide, UniProt P68431 5-14, looked up) [H3K9cr peptide (histone H3 residues 4–13, Lys 9 crotonylated)]",Kd,[8],14700 nM
same,IC50,[10],6000 nM
QTARK(2Furoyl) [XL-07h (pentapeptide with the QTARK sequence)],IC50,[10],4500 nM
Cbz-QTARK(2Furoyl),Kd,[8],330 nM
same,fold lower potency than against AF9 YEATS,[9],5 fold
same,IC50,[10],260 nM
